Experimental data published in ChEMBL document CHEMBL1136796 (J Med Chem, 2003).
Structures can show the parent of a compound that is named as a salt. Values belong to the compound of their own block, whether it stands above or below them.

Columns and labels:
SF-268 [1] = assay: Tested for induction of cellular death in Human ZNS SF-268 tumor cell line in Propidium Iodide Monolayer Assay; type: functional, cell-based
Procedure, shortened: (§1)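 Propidium iodide monolayer assay: cells seeded at 1 × 10^5 or 5 × 10^4 cells/mL, 24 h recovery, drug in triplicate for 3–6 days by doubling time; PI 25 μg/mL added, fluorescence (ex 530/em 620 nm) read before and after freezing at −18 °C for 24 h; viable cells from the difference; % T/C versus concentration.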

Tubulin [2] = target: T1, Tubulin (Sus scrofa, UniProt P02554+P02550); assay: In vitro inhibition of maximum porcine tubulin assembly rate after 20 min at 37 degrees C; type: functional
MAXF401 cell line = assay: Tested for induction of cellular death in Human breast 401NL tumor cell line in Propidium Iodide Monolayer Assay; type: functional, cell-based; procedure, shortened: as §1
NCI-H460 [3] = assay: Tested for induction of cellular death in Human lung H-460 tumor cell line in Propidium Iodide Monolayer Assay; type: functional, cell-based; procedure, shortened: as §1
MCF7 = assay: Tested for induction of cellular death in Human breast MCF-7 tumor cell line in Propidium Iodide Monolayer Assay; type: functional, cell-based; procedure, shortened: as §1
RXF 944 = assay: Tested for induction of cellular death in Human renal RXF 944L tumor cell line in Propidium Iodide Monolayer Assay; type: functional, cell-based; procedure, shortened: as §1
LXFL 529 = assay: Tested for induction of cellular death in Human lung LXF 529L tumor cell line in Propidium Iodide Monolayer Assay; type: functional, cell-based; procedure, shortened: as §1
Sus scrofa [4] = species on record: Sus scrofa; assay: In vitro inhibitory concentration against tubulin assembly; type: functional
K562 = assay: In vitro inhibitory concentration against human chronic myelogenous leukemia K562 cell growth; type: functional, cell-based
[5] = system: Lung LXF 629L tumor cell line; assay: Tested for induction of cellular death in Human lung LXF 629L tumor cell line in Propidium Iodide Monolayer Assay; type: functional, cell-based; procedure, shortened: as §1
RKO [6] = assay: Cytotoxic activity against human colon adenocarcinoma RKO cells without ectopic inducible expression of cyclin-dependent kinase inhibitor p27kip1; type: functional, cell-based
SF-268 [7] = assay: Cytotoxic activity against cellular metabolic activity of Glioma SF-268 tumor cell line using XTT proliferation assay after incubation with the compound for 48 h; type: functional, cell-based; conditions: Homo sapiens, SF-268, 48 h
LT12 tumor cell line [8] = assay: Antiproliferative activity against LT12 tumor cell line; type: functional, cell-based; conditions: Rattus norvegicus
NCI-H460 [9] = assay: Cytotoxic activity against cellular metabolic activity of Lung NCI-H460 tumor cell line using XTT proliferation assay after incubation with the compound for 48 h; type: functional, cell-based; conditions: Homo sapiens, NCI-H460, 48 h
Procedure, shortened: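 NCI-H460 human lung tumor cells seeded at 1 × 10^3 cells/well in microtiter plates and exposed to a range of compound concentrations for 48 h. Proliferation read as cellular metabolic activity by XTT. At least two replicates (n = 2); IC50 obtained from dose–response curves by nonlinear regression.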

SK-OV-3 = assay: Cytotoxic activity against cellular metabolic activity of Ovary SKOV3 tumor cell line using XTT proliferation assay after incubation with the compound for 48 h; type: functional, cell-based; conditions: Homo sapiens, SK-OV-3, 48 h
L1210 [10] = assay: Antiproliferative activity against L1210 tumor cell line; type: functional, cell-based; conditions: Mus musculus
LT12 tumor cell line [11] = assay: Antiproliferative activity against LT12 phenotype LT12 MDR tumor cell line; type: functional, cell-based; conditions: Rattus norvegicus
P388 (Mus musculus) = assay: Antiproliferative activity against P388 tumor cell line
L1210 [12] = assay: Antiproliferative activity against L1210 phenotype L1210 VCR tumor cell line; type: functional, cell-based; conditions: Mus musculus
RKO [13] = assay: Cytotoxic activity against human colon adenocarcinoma RKO cells with ectopic inducible expression of cyclin-dependent kinase inhibitor p27kip1; type: functional, cell-based
HeLa (Homo sapiens) = assay: Effective concentration required to arrest propidium iodide stained KB/HeLa cells in G2/M phase
KB = assay: Cytotoxic activity against cellular metabolic activity of Cervix KB/HeLa tumor cell line using XTT proliferation assay after incubation with the compound for 48 h; type: functional, cell-based; conditions: Homo sapiens
P388/ADR = assay: Antiproliferative activity against P388 phenotype P388 ADR tumor cell line; type: functional, cell-based; conditions: Mus musculus
Sus scrofa [14] = species on record: Sus scrofa; assay: Concentration required to inhibit Microtubule assembly compared to colchicine using EM studies; type: functional
Tubulin [15] = target: T1, Tubulin; assay: In vitro inhibitory concentration required to displace [3H]colchicine from its binding site on Tubulin; type: protein assay
Procedure, shortened: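 Streptavidin-coated yttrium SPA beads were then added and bound radioactivity measured by scintillation counting. IC50 was derived by nonlinear regression.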

SMILES: CC[C@]1(O)C[C@@H]2CN(CCc3c([nH]c4ccccc34)[C@@](C(=O)OC)(c3cc4c(cc3OC)N(C)[C@H]3[C@@](O)(C(N)=O)[C@H](O)[C@]5(CC)C=CCN6CC[C@]43[C@@H]65)C2)C1 [VINDESINE]
IC50 (LT12 tumor cell line [8]): 1 nM
IC50 (L1210 [10]): 20 nM
IC50 (LT12 tumor cell line [11]): 260 nM
IC50 (P388 (Mus musculus)): 10 nM
IC50 (L1210 [12]): > 5000 nM
IC50 (P388/ADR): 1100 nM

SMILES: COc1ccc(C=C2c3ccccc3C(=O)c3ccccc32)cc1O
IC50 (RKO [6]): 60 nM
IC50 (SF-268 [7]): 50 nM
IC50 (LT12 tumor cell line [8]): 320 nM
IC50 (SF-268 [1]): 30 nM
IC50 (Tubulin [2]): 670 nM
IC50 (MAXF401 cell line): < 10 nM
IC50 (NCI-H460 [3]): < 10 nM
IC50 (MCF7): < 10 nM
IC50 (NCI-H460 [9]): 70 nM
IC50 (RXF 944): < 10 nM
IC50 (SK-OV-3): 50 nM
IC50 (LXFL 529): 520 nM
IC50 (L1210 [10]): 140 nM
IC50 (LT12 tumor cell line [11]): 190 nM
IC50 (Sus scrofa [4]): 670 nM
IC50 (P388 (Mus musculus)): 160 nM
IC50 (L1210 [12]): 130 nM
IC50 (RKO [13]): > 9000 nM
EC50 (HeLa (Homo sapiens)): 206 nM
IC50 (Sus scrofa [14]): 700 nM
IC50 (K562): 20 nM
IC50 (KB): 90 nM
IC50 (P388/ADR): 260 nM
IC50 [5]: < 10 nM
IC50 (Tubulin [15]): 370 nM

SMILES: O=C1c2ccccc2C(=Cc2ccc(OCc3ccccc3)cc2)c2ccccc21
IC50 (Tubulin [2]): > 10000 nM
IC50 (K562): 22000 nM

SMILES: CC[C@]1(O)C[C@@H]2CN(CCc3c([nH]c4ccccc34)[C@@](C(=O)OC)(c3cc4c(cc3OC)N(C)[C@H]3[C@@](O)(C(=O)OC)[C@H](OC(C)=O)[C@]5(CC)C=CCN6CC[C@]43[C@@H]65)C2)C1 [VINBLASTINE SULFATE]
IC50 (K562): 1 nM

SMILES: COc1ccc(/C=C\c2cc(OC)c(OC)c(OC)c2)cc1O [COMBRETASTATIN A4]
IC50 (K562): 20 nM

SMILES: Cc1cc(C=C2c3ccccc3C(=O)c3ccccc32)cc(C)c1O
IC50 (Tubulin [2]): 910 nM
IC50 (K562): 800 nM

SMILES: COc1ccc(C=C2c3ccccc3C(=O)c3ccccc32)cc1OC
IC50 (Tubulin [2]): 1700 nM
IC50 (K562): 600 nM

SMILES: CCOC(=O)c1ccc(C=C2c3ccccc3C(=O)c3ccccc32)cc1
IC50 (K562): 700 nM

SMILES: COc1cc(C=C2c3ccccc3C(=O)c3ccccc32)cc(OC)c1
IC50 (Tubulin [2]): > 10000 nM
IC50 (K562): 600 nM

SMILES: COc1ccc(CC2c3ccccc3C(=O)c3ccccc32)cc1OC
IC50 (Tubulin [2]): > 10000 nM
IC50 (K562): 62000 nM

SMILES: COc1cc2c(c(OC)c1OC)-c1ccc(OC)c(=O)cc1[C@@H](NC(C)=O)CC2 [COLCHICINE]
IC50 (RKO [6]): 20 nM
IC50 (SF-268 [7]): 50 nM
IC50 (NCI-H460 [9]): 70 nM
IC50 (SK-OV-3): 50 nM
IC50 (RKO [13]): > 10000 nM
IC50 (K562): 20 nM
IC50 (KB): 30 nM

Now from value to compound, other results behind:

IC50 (Tubulin [2]): 630 nM
IC50 (Sus scrofa [4]): < 1000 nM
IC50 (K562): 1400 nM
SMILES: COc1cc(C=C2c3ccccc3C(=O)c3ccccc32)ccc1O
IC50 (SF-268 [1]): 2970 nM
IC50 (MAXF401 cell line): 1510 nM
IC50 (NCI-H460 [3]): 2360 nM
IC50 (MCF7): 2520 nM
IC50 (RXF 944): 2830 nM
IC50 (LXFL 529): 3230 nM
IC50 [5]: 2070 nM

IC50 (LT12 tumor cell line [8]): 6 nM
IC50 (L1210 [10]): 60 nM
IC50 (LT12 tumor cell line [11]): 400 nM
IC50 (P388 (Mus musculus)): 40 nM
IC50 (L1210 [12]): > 5000 nM
EC50 (HeLa (Homo sapiens)): 54 nM
IC50 (P388/ADR): > 5000 nM
SMILES: CC(=O)O[C@H]1C(=O)[C@@]2(C)[C@H]([C@H](OC(=O)c3ccccc3)[C@]3(O)C[C@H](OC(=O)[C@H](O)[C@@H](NC(=O)c4ccccc4)c4ccccc4)C(C)=C1C3(C)C)[C@]1(OC(C)=O)CO[C@@H]1C[C@@H]2O [PACLITAXEL]
IC50 (RKO [6]): 10 nM
IC50 (SF-268 [7]): 10 nM
IC50 (NCI-H460 [9]): 10 nM
IC50 (SK-OV-3): 10 nM
IC50 (RKO [13]): > 3000 nM
IC50 (KB): 10 nM

IC50 (K562): 39000 nM
SMILES: CC(C)(C)c1cc(C=C2c3ccccc3C(=O)c3ccccc32)cc(C(C)(C)C)c1O

IC50 (Tubulin [2]): > 10000 nM
IC50 (K562): > 80000 nM
SMILES: COc1cc(CC2c3ccccc3C(=O)c3ccccc32)cc(OC)c1OC

IC50 (K562): 900 nM
SMILES: O=C1c2ccccc2C(=Cc2ccc3c(c2)OCO3)c2ccccc21

IC50 (Tubulin [2]): > 10000 nM
IC50 (K562): 20000 nM
SMILES: O=C1c2ccccc2C(=Cc2cc(O)c(O)c(O)c2)c2ccccc21

IC50 (Tubulin [2]): 910 nM
IC50 (Sus scrofa [4]): < 1000 nM
IC50 (K562): 730 nM
SMILES: COc1cccc(C=C2c3ccccc3C(=O)c3ccccc32)c1O
IC50 (SF-268 [1]): 980 nM
IC50 (MAXF401 cell line): 20 nM
IC50 (NCI-H460 [3]): 3330 nM
IC50 (MCF7): 800 nM
IC50 (RXF 944): 360 nM
IC50 (LXFL 529): 4450 nM
IC50 [5]: 2020 nM
